Source: BindingDB's records for doi:10.1016/j.bmc.2010.05.001 (St. Jude Children'S Research Hospital, 2011)

Assays:
Zinc finger protein GLI1 [1] = target: T1, Zinc finger protein GLI1 (Homo sapiens, UniProt P08151); test: Inhibition of human Gli1-mediated transcriptional activity in human Rh30 cells after 24 hrs by luciferase reporter gene assay
T1 sequence (P08151 whole entry): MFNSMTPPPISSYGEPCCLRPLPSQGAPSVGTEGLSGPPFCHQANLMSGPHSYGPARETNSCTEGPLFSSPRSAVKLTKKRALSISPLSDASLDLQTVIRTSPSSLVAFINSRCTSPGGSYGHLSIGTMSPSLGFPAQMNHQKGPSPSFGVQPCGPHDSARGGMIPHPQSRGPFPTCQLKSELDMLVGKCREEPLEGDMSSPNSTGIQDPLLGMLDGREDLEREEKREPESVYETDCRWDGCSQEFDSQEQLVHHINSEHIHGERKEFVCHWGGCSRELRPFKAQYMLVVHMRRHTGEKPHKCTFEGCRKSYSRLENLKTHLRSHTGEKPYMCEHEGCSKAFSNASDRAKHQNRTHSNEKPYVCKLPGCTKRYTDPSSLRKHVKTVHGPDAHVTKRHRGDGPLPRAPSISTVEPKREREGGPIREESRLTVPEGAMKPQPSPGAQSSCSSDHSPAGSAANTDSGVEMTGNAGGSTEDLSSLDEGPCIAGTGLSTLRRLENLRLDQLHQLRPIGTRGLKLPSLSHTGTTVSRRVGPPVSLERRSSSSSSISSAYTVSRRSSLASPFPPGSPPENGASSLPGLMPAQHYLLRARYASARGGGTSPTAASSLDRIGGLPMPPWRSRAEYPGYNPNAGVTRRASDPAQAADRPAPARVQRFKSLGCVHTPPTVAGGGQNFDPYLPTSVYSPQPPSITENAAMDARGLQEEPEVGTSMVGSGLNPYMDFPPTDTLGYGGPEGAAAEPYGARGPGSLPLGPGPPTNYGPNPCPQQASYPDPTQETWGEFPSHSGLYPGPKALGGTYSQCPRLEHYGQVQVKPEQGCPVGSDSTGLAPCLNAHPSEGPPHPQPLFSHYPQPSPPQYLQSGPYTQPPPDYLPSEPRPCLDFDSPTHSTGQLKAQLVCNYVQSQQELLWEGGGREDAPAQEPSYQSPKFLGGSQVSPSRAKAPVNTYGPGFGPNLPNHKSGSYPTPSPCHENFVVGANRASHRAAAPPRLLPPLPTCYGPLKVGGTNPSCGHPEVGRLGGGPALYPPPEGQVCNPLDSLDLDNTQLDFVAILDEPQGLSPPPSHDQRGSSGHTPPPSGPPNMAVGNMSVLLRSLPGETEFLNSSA
Outline: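 Rh30 cells without Gli1 transfection, transfected overnight with GliLuc-BS (500 ng/mL) and pRL-CMV (2.5 ng/mL), then replated in 96-well plates. Compound given in RPMI-1640/10% FBS for 24 h at 37 °C. Firefly luminescence divided by Renilla and normalized to DMSO-treated cells (0% inhibition), triplicates.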

Zinc finger protein GLI1 [2] = target: T1, Zinc finger protein GLI1; test: Inhibition of human Gli1 expressed in mouse C3H10T1/2 cells assessed as inhibition of transcriptional activity after 24 hrs by luciferase reporter gene assay
Outline: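 C3H10T1/2 cells transiently transfected overnight with GliLuc-BS, pRL-TK Renilla control and human Gli1 (or mouse Gli2 for Gli2 lines), 250 ng/mL each for the Gli plasmids. Firefly/Renilla dual-luciferase ratio normalized to DMSO, triplicates. Dose–response IC50 from curve fitting.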

| IC50 (Zinc finger protein GLI1 [1]) | IC50 (Zinc finger protein GLI1 [2]) | Compound |
| --- | --- | --- |
| 40 µM | – | CN(C)c1ccccc1CN1CCCN(Cc2ccccc2N(C)C)C1c1ccncc1 [2-((3-(2-(dimethylamino)benzyl)-2-(pyridin-4-yl)-tetrahydropyrimidin-1(2H)-yl)methyl)-N,N-dimethylbenzenamine] |
| – | 1.6 µM | CCCN(C(=O)C(C)c1cccc(C(=O)c2ccccc2)c1)c1ccc2[nH]ccc2c1 (configuration not stated) [2-(3-Benzoylphenyl)-N-(1H-indol-5-yl)-N-propylpropanamide] |
